Assay outcomes (PubChem)
PP1 counter = PP1-alpha phosphatase inhibitors, primary screen, counter-screen for PP5 inhibitor project, biochemical, fluorescence, OMFP substrate, single point | 0.9% of 320,000 active | inhibition, % at 6.7 µM | Serine/threonine-protein phosphatase PP1-alpha catalytic subunit (Homo sapiens), P62136 | purified PP1alpha | AID 2235, 2010;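 active = inhibition above the mean inhibition of all tested compounds plus 3 SD, computed separately for each screening campaign, cut at about 15% in these data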
NR2E3 ag-1 = NR2E3 agonists in two-hybrid cells, primary screen, cell-based, luminescence, CHO-S, Gal4-NCOR/VP16-NR2E3 | inhibition of corepressor binding, % at 3.98 µM | luciferase | 0.35% of 360,000 active | Photoreceptor-specific nuclear receptor (Homo sapiens), Q9Y5X4 | AID 602229, 2012;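 active = inhibition above the mean of all tested compounds plus 3 SD, cut at about 70% in these data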;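 note: 0% = DMSO with NR2E3 transfected cells and 100% = cells lacking NR2E3 construct; higher means lower luciferase signal from less NR2E3 corepressor binding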
NR2E3 ag-2 = inhibitors of NR2E3-RetCOR corepressor binding, primary screen, NR2E3 agonist project, biochemical, TR-FRET, GST-NR2E3, biotin-RetCOR | Photoreceptor-specific nuclear receptor (Homo sapiens), Q9Y5X4 | 1536-well | inhibition of corepressor binding, % at 4.78 µM | 0.12% of 320,000 active;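 active = percent inhibition above the cutoff of mean plus 3 SD of all tested compounds, set per screening campaign, cut at about 20% in these data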;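 note: 0% = DMSO wells and 100% = biotin wells as full block of FRET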
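Material: NR2E3–RetCOR corepressor complex / Incubation: Compound–protein incubation for 5 h at 4 °C / Dosing: compound at 4.8 µM, single dose / Detection: time-resolved FRET / Benchmarks: high control biotin, low control 0.6% DMSO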
PP5 inh = PP5 phosphatase inhibitors, primary screen, biochemical, fluorescence | purified PP5c, OMFP substrate fluorescence | inhibition, % at 6.7 µM | Serine/threonine-protein phosphatase 5 (Homo sapiens), P53041 | 0.18% of 320,000 active;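 active = inhibition above the campaign's mean inhibition across all tested compounds plus 3 SD, cut at about 9.5% in these data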;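 note: 0% = DMSO only and 100% = 100 µM cantharidin control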
Target sequence (P53041 whole entry, looked up): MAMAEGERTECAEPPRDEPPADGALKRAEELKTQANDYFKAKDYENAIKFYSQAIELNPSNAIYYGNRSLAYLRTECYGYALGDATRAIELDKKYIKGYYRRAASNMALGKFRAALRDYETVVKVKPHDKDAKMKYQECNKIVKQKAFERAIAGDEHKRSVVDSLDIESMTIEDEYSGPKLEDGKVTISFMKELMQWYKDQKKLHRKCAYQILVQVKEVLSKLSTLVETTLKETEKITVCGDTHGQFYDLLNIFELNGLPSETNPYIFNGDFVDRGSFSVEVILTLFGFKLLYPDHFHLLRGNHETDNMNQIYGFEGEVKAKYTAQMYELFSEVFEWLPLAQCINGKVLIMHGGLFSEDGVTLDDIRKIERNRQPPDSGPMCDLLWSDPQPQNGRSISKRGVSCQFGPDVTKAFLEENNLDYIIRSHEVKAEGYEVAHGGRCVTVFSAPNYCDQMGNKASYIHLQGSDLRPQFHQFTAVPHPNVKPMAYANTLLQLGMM
NR2E3 ag confirm = NR2E3 agonist confirmation in cells, cell-based, luminescence, CHO-S two-hybrid; 51% of 2,300 active; shares compounds with NR2E3 ag-1; inhibition, % at 3.98 µM; CHO-S mammalian two-hybrid NR2E3-NCOR, luciferase luminescence;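 active = average inhibition above a cutoff equal to the mean inhibition of all tested compounds plus one SD, cut at about 70% in these data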;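 note: 0% = DMSO in NR2E3 cells and 100% = DMSO in cells lacking NR2E3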
GAL4-VP16 luc = GAL4-VP16 reporter modulators, confirmation, counter-screen for NR2E3 agonist project, cell-based, luminescence, CHO-S, high throughput; CHO-S GAL4-VP16 luciferase reporter; 29% of 2,300 active; inhibition, % at 3.98 µM; AID 624379, 2012; shares compounds with NR2E3 ag-1;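 active = mean inhibition above a cutoff equal to the average over all tested compounds plus one standard deviation, cut at about 70% in these data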;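 note: luciferase from a UAS reporter driven by GAL4-VP16 transactivation; 0% = DMSO with VP16-transfected cells and 100% = DMSO with cells lacking VP16; higher means less reporter light so more repression of VP16 activity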
Active calls of the source: *; . = no result shown. In the library only some 1.3% were active in any assay of this set; here they are far more common.

SMILES	PP1 counter	NR2E3 ag-1	NR2E3 ag-2	PP5 inh	NR2E3 ag confirm	GAL4-VP16 luc
Cc1ccccc1S(=O)(=O)N1[C@@H](c2ccc(Cl)cc2)C(C(=O)O)=CC[C@H]1c1ccc(Cl)cc1	.	65	.	.	27	19
CC(C)CNC(=S)N1CCC(c2nc(-c3ccc(F)cc3)no2)CC1	3	67	0	4	88*	67
COc1ccc(OC)c(C2CC(=O)N3CN(c4ccccc4)CSC3=C2C#N)c1 (centres undefined)	-1	-10	-1	1	.	.
CN(Cc1ccco1)C(=O)[C@H](Cc1ccccc1)NC(=O)CC[C@H]1O[C@@H](n2ccc(=O)[nH]c2=O)[C@H](O)[C@@H]1O	.	7	.	.	.	.
O=C(NCc1ccco1)c1cccc(NC(=O)c2ccccc2)c1	6	50	-3	0	23	22
O=C(CCCN1C(=O)/C(=C\c2ccccc2)SC1=S)Nc1ccc(O)cc1	0	8	0	1	.	.
CC(C)(C)c1ccc(C(=O)N2CCC2(C)C(=O)Nc2cccc(C#N)c2)cc1 (centres undefined)	.	52	.	.	4	33
CC(C)c1ccc(C(C)NC(=S)NC2CCCCC2)cc1 (centres undefined)	.	50	.	.	11	16
O=C(O)c1ccc(COc2ccccc2/C=C2\NC(=O)N(Cc3ccc(F)cc3)C2=O)cc1	3	6	5	3	.	.
Cc1ccc(C(=O)Nc2ncn[nH]2)cc1	-1	-14	-1	-1	.	.
CC(C)CCNC(=O)CN(Cc1ccco1)C(=O)c1snc(C(N)=O)c1N	-4	49	-2	-1	4	7
COc1cc(-c2coc3c(C(=O)NCc4ccc(OC)c(OC)c4)cccc23)ccc1O	.	53	.	.	61	30
Cc1nc2ccccc2n1Cc1ccc(Br)cc1	-1	84*	4	0	94*	85*
O=C(CSc1ccc2nnc(-c3ccccn3)n2n1)Nc1ccc(F)cc1F	-3	-16	1	0	.	.
CCOc1ccc(-c2c[n+]3c(n2-c2ccccc2)CCCCC3)cc1	-3	-1	0	4	.	.
CCc1cc(OCCCSc2nc(C)cc(=O)[nH]2)ccc1Cl	2	56	3	2	76*	43
CCOc1ccc(NS(=O)(=O)c2ccc(C(=O)N3CCCC(C)C3)cc2)cc1 (centres undefined)	-3	55	0	3	74*	69
CCc1ccc(-c2nc(CSCC(=O)N3CCN(c4ncccn4)CC3)c(C)o2)cc1	5	66	1	4	71*	63
CCn1cc(C(=O)O)c(=O)c2cc(F)c(N3CCN(C(=S)NC(=O)c4c(OC)cccc4OC)CC3)cc21	13	-23	3	2	.	.
COc1ccc(NC(=O)Cc2ccc(Cl)c(Cl)c2)cn1	7	2	-2	2	.	.
O=C(NCc1cccnc1)/C(=C/c1ccc(-c2ccc(Cl)cc2)o1)S(=O)(=O)c1ccccc1	9	90*	-1	3	47	-31
Cc1ccc(S(=O)(=O)C=CS(=O)(=O)c2ccc(C)cc2)cc1	.	7	.	.	.	.
COc1cc(NS(=O)(=O)c2ccc(-n3cccn3)cc2)cc(OC)c1	.	51	.	.	55	47
Nc1ccc2c(c1)OC1(CCCC1)O2	9	35	0	-2	.	.
O=C(Nc1ccc(Cl)cc1)c1cc2c(cc1O)[nH]c1ccccc12	9	101*	-1	0	99*	90*
SMILES	PP1 counter	NR2E3 ag-1	NR2E3 ag-2	PP5 inh	NR2E3 ag confirm	GAL4-VP16 luc
COC(=O)c1cc2ccsc2n1CC(=O)N(C)c1ccccc1	1	35	2	2	.	.
COc1cccc(-c2cc(NC(C)=O)c3ncc(-c4ccc(OC)c(OC)c4)n3c2)c1	.	-1	.	.	.	.
Clc1c(Cl)c(Cl)c2n[nH]nc2c1Cl	0	64	-4	-2	96*	81*
Cc1ccc(OCc2ccc(C(=O)Nc3c(C)nn(Cc4c(F)c(F)c(F)c(F)c4F)c3C)o2)c([N+](=O)[O-])c1	2	51	-3	5	40	53
CCN(CC(=O)Nc1c(F)cccc1F)C(=O)c1ccc(N2CCCCC2)c([N+](=O)[O-])c1	-9	57	-2	1	34	39
O=C1N(c2ccccc2)C[C@@H]2C[C@@H](c3cc4ccccc4o3)N3CCC[C@@]123	.	78*	.	.	99*	85*
Cc1c(C(=O)Nc2ccc(OC(F)(F)F)cc2)sc2nc3n(c(=O)c12)CCC3	-2	77*	1	2	88*	67
CCCC(=O)NC(c1cccc([N+](=O)[O-])c1)c1ccc2cccnc2c1O (centres undefined)	.	-17	.	.	.	.
CNC(=O)c1ccc2cc(OC)c(OC)cc2c1	.	-25	.	.	.	.
Cc1cccc2[nH]c(SCC(=O)N3CCOCC3)nc12	-3	-30	1	-1	.	.
CCC1Cc2c(nc(N)c3c(N)nc(N4CCOCC4)c(C#N)c23)O1 (centres undefined)	-2	0	-5	1	.	.
O=C(Cc1ccc(Cl)cc1)Nc1ncc([N+](=O)[O-])s1	.	-37	.	.	.	.
COc1cc(C2CC(=O)c3c([nH]c(C(=O)OCCOC(C)C)c3C)C2)cc(OC)c1OC (centres undefined)	-4	53	3	0	53	56
Nc1ccccc1-c1nc2ccccc2[nH]c1=O	.	-42	.	.	.	.
O=C(NCc1cccnc1)/C(=C\c1ccc(-c2ccc(Br)cc2)o1)S(=O)(=O)c1ccccc1	5	93*	4	3	43	11
COc1ccc(NC(C)=O)cc1S(=O)(=O)Nc1ccc(OCc2ccccc2)cc1	1	73*	0	4	77*	57
CC(C)CC(N)c1csc(NC(=O)c2cc(C(C)(C)C)nn2Cc2ccccc2)n1 (centres undefined)	.	52	.	.	14	7
CN(C)c1ccc(-c2csc(C(C)(O)c3ccccc3)n2)cc1 (centres undefined)	.	-72	.	.	.	.
CC1=NN(C(=O)c2ccccc2-n2cccc2)C(O)(C(F)(F)F)C1 (centres undefined)	-2	19	1	0	.	.
COc1ccc2[nH]c(=O)c(CN(Cc3cccs3)S(=O)(=O)c3cccc4nsnc34)cc2c1	-1	0	3	1	.	.
CC1CCN(S(=O)(=O)c2ccc(C(=O)Nc3nnc(-c4ccncc4)o3)cc2)CC1	14	9	6	1	.	.
Cc1cccc(N2C(=O)C(O)=C(C(=O)c3cccs3)C2c2ccccc2)n1 (centres undefined)	4	-12	-1	-2	.	.
C[C@@H](OC(=O)N1CCCCC1)[C@H]1O[C@]2(C)CCCC[C@H]1O2	0	5	1	0	.	.
CC1Cc2ccccc2N1C(=O)CN1CCC(n2nnc3cc(C(F)(F)F)ccc32)CC1 (centres undefined)	4	53	2	1	37	16
CC(=O)c1cccc(NC(=O)C(C)OC(=O)CCc2nc3ccccc3c(=O)[nH]2)c1 (centres undefined)	.	-6	.	.	.	.
CC1OC2CC(=O)OC2C2=C1C(=O)c1c(O)cccc1C2=O (centres undefined)	.	101*	.	.	98*	98*
